Assay results taken from ChEMBL document CHEMBL3259728, “Design, synthesis and biological evaluation of some novel substituted quinazolines as antitumor agents” (2014).

Experiments:
Format in all cases: functional
M14 = test: Growth inhibition of human M14 cells assessed as cell growth at 10^-8 M after 48 hrs by SRB assay; conditions: M14, 48 h, read-out: Activity
[1] = Growth inhibition of human MOLT4 cells assessed as cell growth at 10^-8 M after 48 hrs by SRB assay; conditions: MOLT-4, 48 h, read-out: Activity
CAKI-1 = test: Growth inhibition of human CAKI-1 cells assessed as cell growth at 10^-5 M after 48 hrs by SRB assay; conditions: CAKI-1, 48 h, read-out: Activity
How it was run: (§1)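 Five-dose NCI panel protocol. Each dose (10^-4 to 10^-8 M, 10-fold steps) was given as 48 h continuous exposure, and protein was measured by SRB staining. Percentage growth at each level is [(Ti−Tz)/(C−Tz)]×100, where Tz is time-zero absorbance and C is untreated control.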

[2] = Growth inhibition of human OVCAR5 cells assessed as cell growth at 10^-6 M after 48 hrs by SRB assay; conditions: OVCAR-5, 48 h, read-out: Activity
SK-MEL-28 = test: Growth inhibition of human SK-MEL-28 cells assessed as cell growth at 10^-6 M after 48 hrs by SRB assay; conditions: SK-MEL-28, 48 h, read-out: Activity
[3] = Growth inhibition of human LOXIMVI cells assessed as cell growth at 10^-6 M after 48 hrs by SRB assay; conditions: LOX IMVI, read-out: Activity
SNB-75 = test: Growth inhibition of human SNB75 cells assessed as cell growth at 10^-6 M after 48 hrs by SRB assay; conditions: SNB-75, 48 h, read-out: Activity
SNB-19 = test: Growth inhibition of human SNB19 cells assessed as cell growth at 10^-6 M after 48 hrs by SRB assay; conditions: SNB-19, 48 h, read-out: Activity
MDA-MB-435 [4] = test: Growth inhibition of human MDA-MB-435 cells assessed as cell growth at 10^-4 M after 48 hrs by SRB assay; conditions: MDA-MB-435, 48 h, read-out: Activity
NCI-H226 [5] = test: Growth inhibition of human NCI-H226 cells assessed as cell growth at 10^-4 M after 48 hrs by SRB assay; conditions: NCI-H226, 48 h, read-out: Activity
[6] = Growth inhibition of human EKVX cells assessed as cell growth at 10^-4 M after 48 hrs by SRB assay; conditions: read-out: Activity
NCI-H322M = test: Growth inhibition of human NCI-H322M cells assessed as cell growth at 10^-5 M after 48 hrs by SRB assay; conditions: read-out: Activity
DU-145 = test: Growth inhibition of human DU145 cells assessed as cell growth at 10^-7 M after 48 hrs by SRB assay; conditions: DU-145, 48 h, read-out: Activity
[7] = Cytotoxicity against human OVCAR5 cells after 48 hrs by SRB assay; conditions: OVCAR-5, 48 h
How it was run: (§2)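 NCI 60-cell-line panel of human tumour lines from nine cancer types. Continuous 48 h exposure at five 10-fold dilutions from 10^-4 to 10^-8 M, with 5-FU as positive control. SRB protein stain read spectrophotometrically at time zero, untreated control and each concentration. GI50, TGI and LC50 were derived from the [(Ti−Tz)/(C−Tz)]×100 growth relations, and out-of-range values are given as > or < the tested limits.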

MDA-MB-435 [8] = test: Cytotoxicity against human MDA-MB-435 cells after 48 hrs by SRB assay; conditions: MDA-MB-435, 48 h; how it was run: as §2
[9] = Growth inhibition of human SF295 cells assessed as cell growth at 10^-6 M after 48 hrs by SRB assay; conditions: SF-295, 48 h, read-out: Activity
[10] = Growth inhibition of human SF295 cells assessed as cell growth at 10^-8 M after 48 hrs by SRB assay; conditions: SF-295, 48 h, read-out: Activity
T47D = test: Cytotoxicity against human T47D cells after 48 hrs by SRB assay
How it was run: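 NCI 60-cell-line panel, 48 h continuous exposure to five 10-fold dilutions from 10^-4 to 10^-8 M. SRB protein staining was read spectrophotometrically, with time-zero, untreated-control and treated absorbances. GI50, TGI and LC50 were derived from the percentage-growth formulas. Values outside the tested range are expressed as more or less than the maximum or minimum concentration.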

MDA-MB-468 = test: Cytotoxicity against human MDA-MB-468 cells after 48 hrs by SRB assay; conditions: MDA-MB-468, 48 h; how it was run: as §2
786-0 = test: Growth inhibition of human 786-0 cells assessed as cell growth at 10^-7 M after 48 hrs by SRB assay; conditions: 786-0, 48 h, read-out: Activity; how it was run: as §1
SK-OV-3 = test: Growth inhibition of human SKOV3 cells assessed as cell growth at 10^-7 M after 48 hrs by SRB assay; conditions: SK-OV-3, 48 h, read-out: Activity
[11] = Growth inhibition of human UACC257 cells assessed as cell growth at 10^-7 M after 48 hrs by SRB assay; conditions: UACC-257, 48 h, read-out: Activity
COLO 205 = test: Cytotoxicity against human COLO205 cells after 48 hrs by SRB assay; conditions: COLO 205, 48 h; how it was run: as §2
NCI-H226 [12] = test: Cytotoxicity against human NCI-H226 cells after 48 hrs by SRB assay; conditions: NCI-H226, 48 h; how it was run: as §2
RPMI-8226 = test: Cytotoxicity against human RPMI8226 cells after 48 hrs by SRB assay; conditions: RPMI-8226, 48 h; how it was run: as §2
SK-MEL-5 = test: Growth inhibition of human SK-MEL-5 cells assessed as cell growth at 10^-4 M after 48 hrs by SRB assay; conditions: SK-MEL-5, 48 h, read-out: Activity
[13] = read-out: LC50 (the source's name)
[14] = read-out: pLC50 (the source's name) (converted)

Q: Which growth at 0.01 µM (M14) does the source give for `Cc1ccc(-c2nc3ccc(Cl)cc3c(=O)n2/N=C/c2ccccc2)cc1` here?
A: The growth at 0.01 µM was 95%.

Q: What about the growth at 0.01 µM [1] of the same compound?
A: Its growth at 0.01 µM is 103%.

Q: And the growth at 10 µM (CAKI-1)?
A: Its growth at 10 µM is 38%.

Q: And the growth at 1 µM [2]?
A: Its growth at 1 µM is 90%.

Q: And the growth at 1 µM (SK-MEL-28)?
A: Its growth at 1 µM is 93%.

Q: And the growth at 1 µM [3]?
A: The growth at 1 µM was 89%.

Q: What about the growth at 1 µM (SNB-75) of the same compound?
A: The growth at 1 µM was 64%.

Q: And the growth at 1 µM (SNB-19)?
A: Its growth at 1 µM is 88%.

Q: What about the growth at 100 µM (MDA-MB-435 [4]) of the same compound?
A: Its growth at 100 µM is 57%.

Q: And the growth at 100 µM (NCI-H226 [5])?
A: Its growth at 100 µM is 18%.

Q: And the growth at 100 µM [6]?
A: Its growth at 100 µM is 11%.

Q: What about the growth at 10 µM (NCI-H322M) of the same compound?
A: The growth at 10 µM was 52%.

Q: What about the growth at 0.1 µM (DU-145) of the same compound?
A: Its growth at 0.1 µM is 98%.

Q: What about the GI50 ([7]; read-out: GI50) of the same compound?
A: The GI50 was > 100 µM.

Q: What about the CC50 [7, 13] of the same compound?
A: Its CC50 is > 100 µM.

Q: And the TGI ([7]; read-out: TGI)?
A: The TGI was > 100 µM.

Q: And the GI50 ([7]; read-out: pGI50 (converted))?
A: Its GI50 is > 100 µM.

Q: And the CC50 [7, 14]?
A: Its CC50 is > 100 µM.

Q: And the TGI ([7]; read-out: pTGI)?
A: The TGI was > 100 µM.

Q: What about the GI50 (MDA-MB-435 [8]; read-out: GI50) of the same compound?
A: The GI50 was > 100 µM.

Q: What about the CC50 (MDA-MB-435 [8]; [13]) of the same compound?
A: The CC50 was > 100 µM.

Q: And the TGI (MDA-MB-435 [8]; read-out: TGI)?
A: Its TGI is > 100 µM.

Q: What about the GI50 (MDA-MB-435 [8]; read-out: pGI50 (converted)) of the same compound?
A: The GI50 was > 100 µM.

Q: What about the CC50 (MDA-MB-435 [8]; [14]) of the same compound?
A: Its CC50 is > 100 µM.

Q: And the TGI (MDA-MB-435 [8]; read-out: pTGI)?
A: The TGI was > 100 µM.

Q: What about the growth at 1 µM [9] of the same compound?
A: Its growth at 1 µM is 80%.

Q: What about the growth at 0.01 µM [10] of the same compound?
A: Its growth at 0.01 µM is 91%.

Q: What about the GI50 (T47D; read-out: GI50) of the same compound?
A: Its GI50 is 3.82 µM.

Q: And the CC50 (T47D; [13])?
A: The CC50 was > 100 µM.

Q: And the TGI (T47D; read-out: TGI)?
A: Its TGI is > 100 µM.

Q: And the GI50 (T47D; read-out: pGI50 (converted))?
A: The GI50 was 3.8 µM.

Q: And the CC50 (T47D; [14])?
A: The CC50 was > 100 µM.

Q: What about the TGI (T47D; read-out: pTGI) of the same compound?
A: The TGI was > 100 µM.

Q: What about the GI50 (MDA-MB-468; read-out: GI50) of the same compound?
A: The GI50 was 57.6 µM.

Q: And the LC50 (MDA-MB-468; read-out: LC50)?
A: Its LC50 is > 100 µM.

Q: And the TGI (MDA-MB-468; read-out: TGI)?
A: The TGI was > 100 µM.

Q: What about the GI50 (MDA-MB-468; read-out: pGI50 (converted)) of the same compound?
A: Its GI50 is 57.5 µM.

Q: And the LC50 (MDA-MB-468; read-out: pLC50 (converted))?
A: Its LC50 is > 100 µM.

Q: What about the TGI (MDA-MB-468; read-out: pTGI) of the same compound?
A: The TGI was > 100 µM.

Q: And the growth at 0.1 µM (786-0)?
A: Its growth at 0.1 µM is 93%.

Q: And the growth at 0.1 µM (SK-OV-3)?
A: Its growth at 0.1 µM is 97%.

Q: What about the growth at 0.1 µM [11] of the same compound?
A: Its growth at 0.1 µM is 99%.

Q: What about the GI50 (COLO 205; read-out: GI50) of the same compound?
A: Its GI50 is 9 µM.

Q: And the LC50 (concentration killing 50% of cells) (COLO 205; read-out: LC50)?
A: Its LC50 (concentration killing 50% of cells) is > 100 µM.

Q: And the TGI (COLO 205; read-out: TGI)?
A: Its TGI is > 100 µM.

Q: What about the GI50 (COLO 205; read-out: pGI50 (converted)) of the same compound?
A: Its GI50 is 8.91 µM.

Q: What about the LC50 (concentration killing 50% of cells) (COLO 205; read-out: pLC50 (converted)) of the same compound?
A: Its LC50 (concentration killing 50% of cells) is > 100 µM.

Q: And the TGI (COLO 205; read-out: pTGI)?
A: Its TGI is > 100 µM.

Q: And the GI50 (NCI-H226 [12]; read-out: GI50)?
A: The GI50 was 5.14 µM.

Q: What about the CC50 (NCI-H226 [12]; [13]) of the same compound?
A: Its CC50 is > 100 µM.

Q: What about the TGI (NCI-H226 [12]; read-out: TGI) of the same compound?
A: The TGI was > 100 µM.

Q: And the GI50 (NCI-H226 [12]; read-out: pGI50 (converted))?
A: Its GI50 is 5.13 µM.

Q: And the CC50 (NCI-H226 [12]; [14])?
A: The CC50 was > 100 µM.

Q: What about the TGI (NCI-H226 [12]; read-out: pTGI) of the same compound?
A: Its TGI is > 100 µM.

Q: What about the GI50 (RPMI-8226; read-out: GI50) of the same compound?
A: The GI50 was > 100 µM.

Q: What about the CC50 (RPMI-8226; [13]) of the same compound?
A: Its CC50 is > 100 µM.

Q: And the TGI (RPMI-8226; read-out: TGI)?
A: The TGI was > 100 µM.

Q: And the GI50 (RPMI-8226; read-out: pGI50 (converted))?
A: The GI50 was > 100 µM.

Q: What about the CC50 (RPMI-8226; [14]) of the same compound?
A: Its CC50 is > 100 µM.

Q: And the TGI (RPMI-8226; read-out: pTGI)?
A: Its TGI is > 100 µM.

Q: And the growth at 100 µM (SK-MEL-5)?
A: Its growth at 100 µM is 34%.
